pIC50: −log10 of the molar value.
Assays:
[1] = biological target: T1, Amine oxidase [flavin-containing] B (Rattus norvegicus, UniProt P19643); experiment: Inhibition of Sprague-Dawley rat MAO-B using Kynuramine as substrate assessed as formation of 4-hydroxyquinoline preincubated for 5 mins prior to substrate addition measured for 5 mins by spectrophotometry; conditions: read-out: pIC50 (converted)
T1 sequence (P19643 whole entry): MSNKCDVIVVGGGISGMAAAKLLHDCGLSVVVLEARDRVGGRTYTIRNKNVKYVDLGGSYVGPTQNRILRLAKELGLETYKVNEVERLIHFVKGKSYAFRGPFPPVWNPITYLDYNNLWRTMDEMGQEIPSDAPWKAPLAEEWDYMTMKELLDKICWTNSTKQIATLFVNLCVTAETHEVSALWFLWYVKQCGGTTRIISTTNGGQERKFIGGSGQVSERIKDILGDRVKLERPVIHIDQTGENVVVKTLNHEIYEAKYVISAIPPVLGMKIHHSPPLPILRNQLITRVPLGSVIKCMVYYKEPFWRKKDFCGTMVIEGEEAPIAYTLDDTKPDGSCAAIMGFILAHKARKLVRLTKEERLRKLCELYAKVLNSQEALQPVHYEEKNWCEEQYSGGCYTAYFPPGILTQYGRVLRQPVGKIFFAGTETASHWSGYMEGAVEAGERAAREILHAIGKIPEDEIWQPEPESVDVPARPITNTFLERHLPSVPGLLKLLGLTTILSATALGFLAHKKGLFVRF

[2] = biological target: T2, MAO-A (amine oxidase [flavin-containing] A) (Rattus norvegicus, UniProt P21396); experiment: Inhibition of Sprague-Dawley rat MAO-A using Kynuramine as substrate assessed as formation of 4-hydroxyquinoline at 10 uM preincubated for 5 mins prior to substrate addition measured for 5 mins by spectrophotometry; conditions: rat MAO-A enzyme preparation, probe kynuramine
T2 sequence (P21396 whole entry): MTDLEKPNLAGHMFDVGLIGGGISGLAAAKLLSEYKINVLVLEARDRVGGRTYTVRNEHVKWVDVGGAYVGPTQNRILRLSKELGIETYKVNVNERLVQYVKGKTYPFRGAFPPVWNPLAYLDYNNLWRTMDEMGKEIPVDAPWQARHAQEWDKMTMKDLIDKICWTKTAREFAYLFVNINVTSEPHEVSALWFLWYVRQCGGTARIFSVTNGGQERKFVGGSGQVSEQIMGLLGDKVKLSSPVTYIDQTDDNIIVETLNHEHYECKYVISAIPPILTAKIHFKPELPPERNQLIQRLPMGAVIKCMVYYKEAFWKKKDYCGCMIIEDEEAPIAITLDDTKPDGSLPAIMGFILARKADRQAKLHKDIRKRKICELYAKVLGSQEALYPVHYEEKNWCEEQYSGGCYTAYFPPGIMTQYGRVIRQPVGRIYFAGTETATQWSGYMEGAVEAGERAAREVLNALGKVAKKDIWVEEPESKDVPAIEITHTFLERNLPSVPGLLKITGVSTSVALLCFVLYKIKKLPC

[3] = biological target: T3, Amine oxidase [flavin-containing] A (Rattus norvegicus, UniProt P21396); experiment: Inhibition of Sprague-Dawley rat MAO-A using Kynuramine as substrate assessed as formation of 4-hydroxyquinoline preincubated for 5 mins prior to substrate addition measured for 5 mins by spectrophotometry
T3 sequence (P21396 whole entry): T2 sequence (P21396 whole entry)
How it was run: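 Enzyme source: crude brain mitochondrial fraction from male Sprague-Dawley rats (200-250 g), decapitated. Brains were washed in ice-cold isotonic Na2HPO4/KH2PO4 buffer (pH 7.40) with sucrose, fractionated by differential centrifugation, and stored at -40 °C in isotonic phosphate buffer (pH 7.4) with KCl. Kynuramine oxidation to 4-hydroxyquinoline was monitored spectrophotometrically. Values are the mean of two or three independent experiments.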

| Structure (SMILES) | IC50 [1] [nM] | inhibition at 5 min, 10 µM [2] [%] | pIC50 [3] |
| --- | --- | --- | --- |
| O=c1cc(C(F)(F)F)c2ccc(OCc3cccc(Cl)c3)cc2o1 | 871 | 16 | – |
| NC(=O)COc1cc(=O)oc2cc(OCc3cccc(Br)c3)ccc12 | 8.91 | – | 5.05 |
| CC(=O)c1cc(=O)oc2cc(OCc3cccc(Cl)c3)ccc12 | 39.8 | 0 | – |
| O=c1cc(Oc2ccccc2)c2ccc(OCc3cccc(Cl)c3)cc2o1 | 4070 | 0 | – |
| COc1cc(=O)oc2cc(OCc3ccccc3)ccc12 | 100 | 22 | – |
| O=C(O)c1cc(=O)oc2cc(OCc3cccc(Cl)c3)ccc12 | – | 0 | – |
| O=c1cc(CCl)c2ccc(OCc3cccc(Br)c3)cc2o1 | 209 | 28 | – |
| O=c1cc(CN2CCCC2)c2ccc(OCc3cccc(Cl)c3)cc2o1 | 1700 | 16 | – |
| CCCCNCc1cc(=O)oc2cc(OCc3cccc(Cl)c3)ccc12 | 447 | 1.1 | – |
| O=c1cc(/C=N/O)c2ccc(OCc3cccc(Cl)c3)cc2o1 | 219 | 48 | – |
| O=c1cc(CN2CCOCC2)c2ccc(OCc3cccc(Cl)c3)cc2o1 | 2290 | 11 | – |
| CC(=O)Nc1cc(=O)oc2cc(OCc3cccc(Cl)c3)ccc12 | 38.9 | – | 6.55 |
| O=c1cc(Nc2ccccc2)c2ccc(OCc3cccc(Cl)c3)cc2o1 | 9770 | 0 | – |
| O=Cc1cc(=O)oc2cc(OCc3cccc(Cl)c3)ccc12 | 52.5 | 14 | – |
| CCOc1cc(=O)oc2cc(OCc3ccccc3)ccc12 | 759 | 0 | – |
| O=C(COc1cc(=O)oc2cc(OCc3cccc(Cl)c3)ccc12)N1CCCCC1 | 38900 | 9 | – |

| Structure (SMILES) | IC50 [1] [nM] | inhibition at 5 min, 10 µM [2] [%] | pIC50 [3] |
| --- | --- | --- | --- |
| O=C(COc1cc(=O)oc2cc(OCc3cccc(Cl)c3)ccc12)N1CCOCC1 | 12900 | 3.2 | – |
| O=c1cc(O)c2ccc(OCc3cccc(Br)c3)cc2o1 | 490 | 0 | – |
| COc1cc(=O)oc2cc(OCc3cccc(Br)c3)ccc12 | 5.75 | 27 | – |
| CNCc1cc(=O)oc2cc(OCc3cccc(Br)c3)ccc12 | 11 | 40 | – |
| NC(=O)c1cc(=O)oc2cc(OCc3cccc(Cl)c3)ccc12 | 234 | 14 | – |
| O=c1cc(O)c2ccc(OCc3ccccc3)cc2o1 | 9120 | 2 | – |
| CCNC(=O)Nc1cc(=O)oc2cc(OCc3cccc(Cl)c3)ccc12 | – | 0 | – |
| O=c1cc(CO)c2ccc(OCc3cccc(Br)c3)cc2o1 | 14.1 | 49 | – |
| COc1cc(=O)oc2cc(OCc3cccc(F)c3)ccc12 | 36.3 | 49 | – |
| CC(C)Nc1cc(=O)oc2cc(OCc3cccc(Cl)c3)ccc12 | 7760 | 0 | – |
| CN(C)C(=O)Cc1cc(=O)oc2cc(OCc3cccc(Cl)c3)ccc12 | – | 0 | – |
| CCOC(=O)Nc1cc(=O)oc2cc(OCc3cccc(Cl)c3)ccc12 | 589 | 21 | – |
| N#Cc1cc(=O)oc2cc(OCc3cccc(Cl)c3)ccc12 | 102 | 23 | – |
| CN(C)Cc1cc(=O)oc2cc(OCc3cccc(Cl)c3)ccc12 | – | 5.7 | – |
| O=c1cc(O)c2ccc(OCc3cccc(F)c3)cc2o1 | 2090 | 0 | – |

Second part, the molecule after the results:

| IC50 [1] [nM] | inhibition at 5 min, 10 µM [2] [%] | pIC50 [3] | Structure (SMILES) |
| --- | --- | --- | --- |
| 47.9 | – | 5.38 | Nc1cc(=O)oc2cc(OCc3cccc(Cl)c3)ccc12 |
| 407 | 12 | – | CCCOc1cc(=O)oc2cc(OCc3cccc(F)c3)ccc12 |
| 575 | 0 | – | CCCOc1cc(=O)oc2cc(OCc3ccccc3)ccc12 |
| 43.7 | 21 | – | O=c1cc(CCl)c2ccc(OCc3cccc(Cl)c3)cc2o1 |
| 5.25 | – | 4.99 | O=c1cc(CO)c2ccc(OCc3cccc(Cl)c3)cc2o1 |
| 61.7 | 5.3 | – | CCCOc1cc(=O)oc2cc(OCc3cccc(Cl)c3)ccc12 |
| 316 | 8.6 | – | CSCOc1cc(=O)oc2cc(OCc3cccc(Cl)c3)ccc12 |
| 263 | 25 | – | CCOc1cc(=O)oc2cc(OCc3cccc(F)c3)ccc12 |
| 8.71 | – | 5.39 | CNc1cc(=O)oc2cc(OCc3cccc(Cl)c3)ccc12 |
| 33.9 | 11 | – | CNC(=O)COc1cc(=O)oc2cc(OCc3cccc(Cl)c3)ccc12 |
| 7.41 | – | 5.28 | Cc1cc(=O)oc2cc(OCc3cccc(Cl)c3)ccc12 |
| 26.9 | 22 | – | CC(=O)COc1cc(=O)oc2cc(OCc3cccc(Cl)c3)ccc12 |
| 126 | 2.5 | – | CCOc1cc(=O)oc2cc(OCc3cccc(Br)c3)ccc12 |
| 479 | 6 | – | O=c1cc(O)c2ccc(OCc3cccc(Cl)c3)cc2o1 |
| 115 | 2 | – | CCOc1cc(=O)oc2cc(OCc3cccc(Cl)c3)ccc12 |
| 100 | 23 | – | COCOc1cc(=O)oc2cc(OCc3cccc(Cl)c3)ccc12 |
| 28.8 | 48 | – | CCc1cc(=O)oc2cc(OCc3cccc(Cl)c3)ccc12 |
| – | 0 | – | O=C(O)COc1cc(=O)oc2cc(OCc3cccc(Cl)c3)ccc12 |
| 74.1 | 0 | – | CCCOc1cc(=O)oc2cc(OCc3cccc(Br)c3)ccc12 |
| 417 | 4.4 | – | CCOC(=O)c1cc(=O)oc2cc(OCc3cccc(Cl)c3)ccc12 |
| 501 | 10 | – | CN(C)C(=O)COc1cc(=O)oc2cc(OCc3cccc(Cl)c3)ccc12 |
| 1820 | 0 | – | CCOC(=O)COc1cc(=O)oc2cc(OCc3cccc(Cl)c3)ccc12 |
| 204 | 3.2 | – | CCCNCc1cc(=O)oc2cc(OCc3cccc(Cl)c3)ccc12 |
| 77.6 | 22 | – | CC(O)c1cc(=O)oc2cc(OCc3cccc(Cl)c3)ccc12 (centres undefined) |
| 24500 | 3 | – | CC(C)Oc1cc(=O)oc2cc(OCc3cccc(Cl)c3)ccc12 |
| 45.7 | 17 | – | N#CCOc1cc(=O)oc2cc(OCc3cccc(Cl)c3)ccc12 |
